Measured values taken from ChEMBL document CHEMBL2375276, “Antibacterial oxazolidinone analogues having a N-hydroxyacetyl-substituted seven-membered [1,2,5]triazepane or [1,2,5]oxadiazepane C-ring unit” (Eur J Med Chem, 2013).
≈ marks a conversion by molar mass, not a printed value.

Assays:
Type in all cases: functional
Haemophilus influenzae [1] = assay: Antibacterial activity against Haemophilus influenzae SR27914 clinical isolate assessed as growth inhibition by CLSI broth microdilution method
Summary of the method: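 MIC by CLSI broth microdilution using Haemophilus test medium.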

Moraxella catarrhalis [2] = assay: Antibacterial activity against Moraxella catarrhalis SR26840 clinical isolate assessed as growth inhibition by CLSI broth microdilution method
Summary of the method: (§1)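 MIC by CLSI broth microdilution in cation-adjusted Mueller-Hinton broth; S. pneumoniae medium supplemented with 5% lysed horse blood.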

Enterococcus faecium [3] = assay: Antibacterial activity against Enterococcus faecium SR7940 clinical isolate assessed as growth inhibition by CLSI broth microdilution method; summary of the method: as §1
Streptococcus pneumoniae [4] = assay: Antibacterial activity against Streptococcus pneumoniae SR26207 clinical isolate assessed as growth inhibition by CLSI broth microdilution method; summary of the method: as §1
Enterococcus faecalis [5] = assay: Antibacterial activity against Enterococcus faecalis SR1004 clinical isolate assessed as growth inhibition by CLSI broth microdilution method; summary of the method: as §1
Staphylococcus aureus [6] = assay: Antibacterial activity against Staphylococcus aureus Smith assessed as growth inhibition by CLSI broth microdilution method; summary of the method: as §1
Staphylococcus aureus [7] = assay: Antibacterial activity against linezolid-resistant Staphylococcus aureus NRS271 assessed as growth inhibition by CLSI broth microdilution method
Summary of the method: (§2)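 MIC by CLSI broth microdilution in cation-adjusted Mueller-Hinton broth. Lowest concentration inhibiting growth taken as MIC.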

Staphylococcus aureus [8] = assay: Antibacterial activity against Staphylococcus aureus SR20549 clinical isolate assessed as growth inhibition by CLSI broth microdilution method; summary of the method: as §1
Haemophilus influenzae [9] = assay: Ratio of eperezolid MIC to compound MIC for Haemophilus influenzae SR27914 clinical isolate
Staphylococcus aureus [10] = assay: Ratio of linezolid MIC to compound MIC for Staphylococcus aureus SR20549 clinical isolate
Haemophilus influenzae [11] = assay: Ratio of linezolid MIC to compound MIC for Haemophilus influenzae SR27914 clinical isolate
Moraxella catarrhalis [12] = assay: Ratio of eperezolid MIC to compound MIC for Moraxella catarrhalis SR26840 clinical isolate
Moraxella catarrhalis [13] = assay: Ratio of linezolid MIC to compound MIC for Moraxella catarrhalis SR26840 clinical isolate
Staphylococcus aureus [14] = assay: Ratio of linezolid MIC to compound MIC for Staphylococcus aureus Smith
Streptococcus pneumoniae [15] = assay: Ratio of linezolid MIC to compound MIC for Streptococcus pneumoniae SR26207 clinical isolate
Enterococcus faecium [16] = assay: Ratio of linezolid MIC to compound MIC for Enterococcus faecium SR7940 clinical isolate
Enterococcus faecium [17] = assay: Ratio of eperezolid MIC to compound MIC for Enterococcus faecium SR7940 clinical isolate
Streptococcus pneumoniae [18] = assay: Ratio of eperezolid MIC to compound MIC for Streptococcus pneumoniae SR26207 clinical isolate
Staphylococcus aureus [19] = assay: Ratio of eperezolid MIC to compound MIC for Staphylococcus aureus Smith
Enterococcus faecalis [20] = assay: Ratio of eperezolid MIC to compound MIC for Enterococcus faecalis SR1004 clinical isolate
Enterococcus faecalis [21] = assay: Ratio of linezolid MIC to compound MIC for Enterococcus faecalis SR1004 clinical isolate
Staphylococcus aureus [22] = assay: Ratio of eperezolid MIC to compound MIC for Staphylococcus aureus SR20549 clinical isolate
Staphylococcus aureus [23] = assay: Antibacterial activity against methicillin-resistant Staphylococcus aureus SR3637 infected in JCL/ICR mouse systemic infection model assessed as mortality administered as po measured over 7 days; details: 168 h
Summary of the method: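 Five-week-old male JCL/ICR mice (20–25 g), five per group. Infected intraperitoneally with 0.5 or 1.0 mL bacterial suspension (about 100× LD50). Oral dosing 1 h post-infection. Mortality followed 7 days; ED50 with 95% confidence limits by logit method.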

Staphylococcus aureus [24] = assay: Antibacterial activity against methicillin-resistant Staphylococcus aureus SR3637 infected in JCL/ICR mouse systemic infection model assessed as mortality administered as iv measured over 7 days; details: 168 h
Summary of the method: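 Five-week-old male JCL/ICR mice (20–25 g), five per group. Infected intraperitoneally with 0.5 or 1.0 mL bacterial suspension (about 100× LD50). Intravenous dosing 1 h post-infection. Mortality followed 7 days; ED50 with 95% confidence limits by logit method.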

Staphylococcus aureus [25] = assay: Antibacterial activity against methicillin-resistant Staphylococcus aureus SR3637 assessed as growth inhibition by CLSI broth microdilution method; summary of the method: as §2

## CC(=O)NC[C@H]1CN(c2ccc(N3CCNN(C(=O)CO)CC3)c(F)c2)C(=O)O1
Haemophilus influenzae [1]
  MIC: 16 µg/mL (≈ 39.1 µM)
Moraxella catarrhalis [2]
  MIC: 8 µg/mL (≈ 19.5 µM)
Enterococcus faecium [3]
  MIC: 4 µg/mL (≈ 9.77 µM)
Streptococcus pneumoniae [4]
  MIC: 1 µg/mL (≈ 2.44 µM)
Enterococcus faecalis [5]
  MIC: 2 µg/mL (≈ 4.88 µM)
Staphylococcus aureus [6]
  MIC: 2 µg/mL (≈ 4.88 µM)
Staphylococcus aureus [7]
  MIC: 64 µg/mL (≈ 156 µM)
Staphylococcus aureus [8]
  MIC: 4 µg/mL (≈ 9.77 µM)

## CC(=S)NC[C@H]1CN(c2cc(F)c(N3CCON(C(=O)CO)CC3)c(F)c2)C(=O)O1
Haemophilus influenzae [9]
  Ratio: 4
Staphylococcus aureus [10]
  Ratio: 4
Haemophilus influenzae [11]
  Ratio: 4
Haemophilus influenzae [1]
  MIC: 4 µg/mL (≈ 9 µM)
Moraxella catarrhalis [12]
  Ratio: 4
Moraxella catarrhalis [2]
  MIC: 1 µg/mL (≈ 2.25 µM)
Moraxella catarrhalis [13]
  Ratio: 4
Enterococcus faecium [3]
  MIC: 0.25 µg/mL (≈ 0.562 µM)
Staphylococcus aureus [14]
  Ratio: 4
Streptococcus pneumoniae [15]
  Ratio: 4
Streptococcus pneumoniae [4]
  MIC: 0.063 µg/mL (≈ 0.142 µM)
Enterococcus faecalis [5]
  MIC: 0.25 µg/mL (≈ 0.562 µM)
Staphylococcus aureus [6]
  MIC: 0.25 µg/mL (≈ 0.562 µM)
Staphylococcus aureus [7]
  MIC: 2 µg/mL (≈ 4.5 µM)
Enterococcus faecium [16]
  Ratio: 4
Staphylococcus aureus [8]
  MIC: 0.125 µg/mL (≈ 0.281 µM)
Enterococcus faecium [17]
  Ratio: 4
Streptococcus pneumoniae [18]
  Ratio: 4
Staphylococcus aureus [19]
  Ratio: 4
Enterococcus faecalis [20]
  Ratio: 4
Enterococcus faecalis [21]
  Ratio: 4
Staphylococcus aureus [22]
  Ratio: 4

## CC(=S)NC[C@H]1CN(c2cc(F)c(N3CCNN(C(=O)CO)CC3)c(F)c2)C(=O)O1
Haemophilus influenzae [9]
  Ratio: 4
Staphylococcus aureus [10]
  Ratio: 4
Haemophilus influenzae [11]
  Ratio: 4
Haemophilus influenzae [1]
  MIC: 2 µg/mL (≈ 4.51 µM)
Moraxella catarrhalis [12]
  Ratio: 4
Moraxella catarrhalis [2]
  MIC: 0.5 µg/mL (≈ 1.13 µM)
Moraxella catarrhalis [13]
  Ratio: 4
Staphylococcus aureus [23]
  ED50: 9.83 mg/kg
Enterococcus faecium [3]
  MIC: 0.125 µg/mL (≈ 0.282 µM)
Staphylococcus aureus [14]
  Ratio: 4
Streptococcus pneumoniae [15]
  Ratio: 4
Streptococcus pneumoniae [4]
  MIC: 0.063 µg/mL (≈ 0.142 µM)
Enterococcus faecalis [5]
  MIC: 0.25 µg/mL (≈ 0.564 µM)
Staphylococcus aureus [6]
  MIC: 0.25 µg/mL (≈ 0.564 µM)
Staphylococcus aureus [7]
  MIC: 1 µg/mL (≈ 2.25 µM)
Enterococcus faecium [16]
  Ratio: 4
Staphylococcus aureus [24]
  ED50: 2.95 mg/kg
Staphylococcus aureus [8]
  MIC: 0.125 µg/mL (≈ 0.282 µM)
Enterococcus faecium [17]
  Ratio: 4
Streptococcus pneumoniae [18]
  Ratio: 4
Staphylococcus aureus [19]
  Ratio: 4
Enterococcus faecalis [20]
  Ratio: 4
Enterococcus faecalis [21]
  Ratio: 4
Staphylococcus aureus [22]
  Ratio: 4
Staphylococcus aureus [25]
  MIC: 0.125 µg/mL (≈ 0.282 µM)

## COC(=S)NC[C@H]1CN(c2cc(F)c(N3CCON(C(=O)CO)CC3)c(F)c2)C(=O)O1
Haemophilus influenzae [9]
  Ratio: 4
Staphylococcus aureus [10]
  Ratio: 4
Haemophilus influenzae [11]
  Ratio: 4
Haemophilus influenzae [1]
  MIC: 4 µg/mL (≈ 8.69 µM)
Moraxella catarrhalis [12]
  Ratio: 4
Moraxella catarrhalis [2]
  MIC: 1 µg/mL (≈ 2.17 µM)
Moraxella catarrhalis [13]
  Ratio: 4
Enterococcus faecium [3]
  MIC: 0.25 µg/mL (≈ 0.543 µM)
Staphylococcus aureus [14]
  Ratio: 4
Streptococcus pneumoniae [15]
  Ratio: 4
Streptococcus pneumoniae [4]
  MIC: 0.125 µg/mL (≈ 0.271 µM)
Enterococcus faecalis [5]
  MIC: 0.5 µg/mL (≈ 1.09 µM)
Staphylococcus aureus [6]
  MIC: 0.25 µg/mL (≈ 0.543 µM)
Staphylococcus aureus [7]
  MIC: 2 µg/mL (≈ 4.34 µM)
Enterococcus faecium [16]
  Ratio: 4
Staphylococcus aureus [8]
  MIC: 0.25 µg/mL (≈ 0.543 µM)
Enterococcus faecium [17]
  Ratio: 4
Streptococcus pneumoniae [18]
  Ratio: 4
Staphylococcus aureus [19]
  Ratio: 4
Enterococcus faecalis [20]
  Ratio: 4
Enterococcus faecalis [21]
  Ratio: 4
Staphylococcus aureus [22]
  Ratio: 4

## O=C(CO)N1CCN(c2c(F)cc(N3C[C@H](Cn4ccnn4)OC3=O)cc2F)CCO1
Haemophilus influenzae [1]
  MIC: 16 µg/mL (≈ 36.5 µM)
Moraxella catarrhalis [2]
  MIC: 8 µg/mL (≈ 18.2 µM)
Enterococcus faecium [3]
  MIC: 2 µg/mL (≈ 4.56 µM)
Streptococcus pneumoniae [4]
  MIC: 1 µg/mL (≈ 2.28 µM)
Enterococcus faecalis [5]
  MIC: 2 µg/mL (≈ 4.56 µM)
Staphylococcus aureus [6]
  MIC: 2 µg/mL (≈ 4.56 µM)
Staphylococcus aureus [7]
  MIC: 16 µg/mL (≈ 36.5 µM)
Staphylococcus aureus [8]
  MIC: 1 µg/mL (≈ 2.28 µM)

## CC(=S)NC[C@H]1CN(c2ccc(N3CCNN(C(=O)CO)CC3)c(F)c2)C(=O)O1
Haemophilus influenzae [9]
  Ratio: 4
Staphylococcus aureus [10]
  Ratio: 4
Haemophilus influenzae [11]
  Ratio: 4
Haemophilus influenzae [1]
  MIC: 2 µg/mL (≈ 4.7 µM)
Moraxella catarrhalis [12]
  Ratio: 4
Moraxella catarrhalis [2]
  MIC: 1 µg/mL (≈ 2.35 µM)
Moraxella catarrhalis [13]
  Ratio: 4
Staphylococcus aureus [23]
  ED50: > 10 mg/kg
Enterococcus faecium [3]
  MIC: 0.5 µg/mL (≈ 1.18 µM)
Staphylococcus aureus [14]
  Ratio: 4
Streptococcus pneumoniae [15]
  Ratio: 4
Streptococcus pneumoniae [4]
  MIC: ≤ 0.063 µg/mL
Enterococcus faecalis [5]
  MIC: 0.5 µg/mL (≈ 1.18 µM)
Staphylococcus aureus [6]
  MIC: 0.25 µg/mL (≈ 0.588 µM)
Staphylococcus aureus [7]
  MIC: 8 µg/mL (≈ 18.8 µM)
Enterococcus faecium [16]
  Ratio: 4
Staphylococcus aureus [24]
  ED50: 2.95 mg/kg
Staphylococcus aureus [8]
  MIC: 0.5 µg/mL (≈ 1.18 µM)
Enterococcus faecium [17]
  Ratio: 4
Streptococcus pneumoniae [18]
  Ratio: 4
Staphylococcus aureus [19]
  Ratio: 4
Enterococcus faecalis [20]
  Ratio: 4
Enterococcus faecalis [21]
  Ratio: 4
Staphylococcus aureus [22]
  Ratio: 4
Staphylococcus aureus [25]
  MIC: 0.25 µg/mL (≈ 0.588 µM)

## O=C(CO)N1CCN(c2c(F)cc(N3C[C@H](CNc4ccon4)OC3=O)cc2F)CCO1
Haemophilus influenzae [1]
  MIC: 16 µg/mL (≈ 35.3 µM)
Moraxella catarrhalis [2]
  MIC: 4 µg/mL (≈ 8.82 µM)
Enterococcus faecium [3]
  MIC: 1 µg/mL (≈ 2.21 µM)
Streptococcus pneumoniae [4]
  MIC: 0.25 µg/mL (≈ 0.551 µM)
Enterococcus faecalis [5]
  MIC: 0.5 µg/mL (≈ 1.1 µM)
Staphylococcus aureus [6]
  MIC: 0.5 µg/mL (≈ 1.1 µM)
Staphylococcus aureus [7]
  MIC: 8 µg/mL (≈ 17.6 µM)
Staphylococcus aureus [24]
  ED50: > 10 mg/kg
Staphylococcus aureus [8]
  MIC: 0.25 µg/mL (≈ 0.551 µM)
Staphylococcus aureus [25]
  MIC: 0.25 µg/mL (≈ 0.551 µM)

## CC(=O)NC[C@H]1CN(c2cc(F)c(N3CCNN(C(=O)CO)CC3)c(F)c2)C(=O)O1
Haemophilus influenzae [1]
  MIC: 8 µg/mL (≈ 18.7 µM)
Moraxella catarrhalis [2]
  MIC: 4 µg/mL (≈ 9.36 µM)
Enterococcus faecium [3]
  MIC: 4 µg/mL (≈ 9.36 µM)
Streptococcus pneumoniae [4]
  MIC: 0.25 µg/mL (≈ 0.585 µM)
Enterococcus faecalis [5]
  MIC: 2 µg/mL (≈ 4.68 µM)
Staphylococcus aureus [6]
  MIC: 1 µg/mL (≈ 2.34 µM)
Staphylococcus aureus [7]
  MIC: 16 µg/mL (≈ 37.4 µM)
Staphylococcus aureus [8]
  MIC: 1 µg/mL (≈ 2.34 µM)

## CC(=O)NC[C@H]1CN(c2cc(F)c(N3CCON(C(=O)CO)CC3)c(F)c2)C(=O)O1
Haemophilus influenzae [1]
  MIC: 16 µg/mL (≈ 37.3 µM)
Moraxella catarrhalis [2]
  MIC: 8 µg/mL (≈ 18.7 µM)
Enterococcus faecium [3]
  MIC: 2 µg/mL (≈ 4.67 µM)
Streptococcus pneumoniae [4]
  MIC: 1 µg/mL (≈ 2.33 µM)
Enterococcus faecalis [5]
  MIC: 4 µg/mL (≈ 9.34 µM)
Staphylococcus aureus [6]
  MIC: 2 µg/mL (≈ 4.67 µM)
Staphylococcus aureus [7]
  MIC: 32 µg/mL (≈ 74.7 µM)
Staphylococcus aureus [8]
  MIC: 2 µg/mL (≈ 4.67 µM)
